Consider 33 molecules from ChEMBL document CHEMBL4350992, “Identification of Diketopiperazine-Containing 2-Anilinobenzamides as Potent Sirtuin 2 (SIRT2)-Selective Inhibitors Targeting the "Selectivity Pocket", Substrate-Binding Site, and NAD+-Binding Site” (J Med Chem, 2019).

Activity calls are given as the source filed them. The calls are words filed in the database; no cut-off is given here.

Assay [1] addresses T1, NAD-dependent protein deacetylase sirtuin-2 (Homo sapiens) (UniProt Q8IXJ6).
T1 sequence (whole entry): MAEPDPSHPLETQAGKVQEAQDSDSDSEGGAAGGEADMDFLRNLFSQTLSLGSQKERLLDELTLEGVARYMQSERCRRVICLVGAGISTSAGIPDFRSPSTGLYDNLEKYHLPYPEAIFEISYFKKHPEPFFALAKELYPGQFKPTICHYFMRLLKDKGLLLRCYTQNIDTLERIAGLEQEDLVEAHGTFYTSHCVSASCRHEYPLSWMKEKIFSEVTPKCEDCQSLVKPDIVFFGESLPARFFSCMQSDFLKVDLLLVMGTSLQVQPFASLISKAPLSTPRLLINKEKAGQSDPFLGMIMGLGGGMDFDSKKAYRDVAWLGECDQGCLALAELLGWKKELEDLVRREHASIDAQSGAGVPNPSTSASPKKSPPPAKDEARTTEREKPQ
Kind of assay: Inhibition of human N-terminal His-tagged SIRT2 expressed in Escherichia coli at 10 uM using p53 (Gln-Pro-Lys-Lys(Ac)) (317 to 320 residues) as substrate incubated for 3 hrs measured up to 30 mins by fluorescence assay relative to control.

In assay [2] the target is T2, NAD-dependent protein deacetylase sirtuin-1 (Homo sapiens) (UniProt Q96EB6).
T2 sequence (whole entry): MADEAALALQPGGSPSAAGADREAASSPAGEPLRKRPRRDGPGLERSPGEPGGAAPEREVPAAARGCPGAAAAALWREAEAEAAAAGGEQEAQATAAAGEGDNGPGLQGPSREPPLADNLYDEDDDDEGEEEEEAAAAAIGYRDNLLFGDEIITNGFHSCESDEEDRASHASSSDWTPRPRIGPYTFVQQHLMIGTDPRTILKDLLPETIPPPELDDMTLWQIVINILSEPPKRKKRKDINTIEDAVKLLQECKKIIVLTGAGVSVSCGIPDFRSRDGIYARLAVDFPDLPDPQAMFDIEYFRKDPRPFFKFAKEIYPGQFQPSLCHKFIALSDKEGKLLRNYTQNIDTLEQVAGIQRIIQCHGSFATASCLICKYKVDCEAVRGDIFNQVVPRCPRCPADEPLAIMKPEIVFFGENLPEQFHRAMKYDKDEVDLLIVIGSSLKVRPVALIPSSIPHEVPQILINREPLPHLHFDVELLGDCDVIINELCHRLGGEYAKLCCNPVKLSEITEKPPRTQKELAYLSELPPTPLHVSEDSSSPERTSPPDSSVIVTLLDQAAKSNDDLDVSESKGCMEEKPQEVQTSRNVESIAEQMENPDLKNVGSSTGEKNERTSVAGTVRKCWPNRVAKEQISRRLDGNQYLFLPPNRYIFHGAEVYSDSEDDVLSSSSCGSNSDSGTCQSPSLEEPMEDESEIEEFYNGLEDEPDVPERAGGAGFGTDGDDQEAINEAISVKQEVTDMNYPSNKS
Briefly: Inhibition of human N-terminal His-tagged SIRT1 expressed in Escherichia coli at 50 uM using p53 (Arg-His-Lys-Lys(Ac)) (379 to 382 residues) as substrate incubated for 3 hrs measured up to 30 mins by fluorescence assay relative to control.

Assay [3] concerns the target T1, NAD-dependent protein deacetylase sirtuin-2 (Homo sapiens). Kind of assay: Inhibition of human N-terminal His-tagged SIRT2 expressed in Escherichia coli at 50 uM using p53 (Gln-Pro-Lys-Lys(Ac)) (317 to 320 residues) as substrate incubated for 3 hrs measured up to 30 mins by fluorescence assay relative to control.
The subject of assay [4] is MCF7. Briefly: Growth inhibition of human MCF7 cells at 15 uM measured after 72 hrs by AlamarBlue assay. Format: functional, cell-based. The method in brief: (§1)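 MCF-7 cells in DMEM with 10% FBS were seeded at 1×10³ cells/well. After 24 h at 37°C, 5% CO₂, compound in medium was added at varying concentrations for 72 h. AlamarBlue was then added for 3 h and fluorescence read (ex 540/em 590 nm). Percent growth was calculated from the readings, and GI50 from the dose response. Three independent determinations.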
On the technique in general: Alamar Blue is a resazurin reagent that responds to reducing activity.

In assay [5] the test system is N2a. Kind of assay: Induction of neurite outgrowth in mouse Neuro2a cells at 0.2 to 2 uM measured after 24 hrs by microscopic analysis. Format: functional, cell-based. The procedure, abridged:
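N2a cells were plated at 1×10⁴ cells/mL in DMEM with 10% FBS, then switched to DMEM with 2% FBS for differentiation. Compound was added for 24 or 48 h and morphology scored by microscopy. A cell counted as differentiated if it had ≥1 neurite longer than twice the soma diameter; ≥100 cells were counted per condition. Triplicate experiments, mean ± SD, one-way ANOVA with Dunnett's test.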

For assay [6], the target named is T3, NAD-dependent protein deacetylase sirtuin-3, mitochondrial (Homo sapiens) (UniProt Q9NTG7).
T3 sequence (whole entry): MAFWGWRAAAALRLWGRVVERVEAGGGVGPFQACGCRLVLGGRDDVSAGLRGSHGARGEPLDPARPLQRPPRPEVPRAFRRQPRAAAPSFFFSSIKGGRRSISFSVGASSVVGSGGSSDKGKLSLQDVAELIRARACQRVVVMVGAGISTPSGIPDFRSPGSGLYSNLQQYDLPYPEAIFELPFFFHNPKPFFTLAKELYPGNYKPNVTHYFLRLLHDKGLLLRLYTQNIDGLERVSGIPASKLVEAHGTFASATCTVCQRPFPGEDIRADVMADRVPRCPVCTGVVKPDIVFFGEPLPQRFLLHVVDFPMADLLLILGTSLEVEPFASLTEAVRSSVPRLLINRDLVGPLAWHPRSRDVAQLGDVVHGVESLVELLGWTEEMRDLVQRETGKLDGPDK
Briefly: Inhibition of human N-terminal His-tagged SIRT3 (102 to 399 residues) expressed in Escherichia coli at 100 uM using p53 (Gln-Pro-Lys-Lys(Ac)) (317 to 320 residues) as substrate incubated for 3 hrs measured up to 30 mins by fluorescence assay relative to control.

Assay [7] addresses NAD-dependent protein deacylase sirtuin-5, mitochondrial (Homo sapiens) (UniProt Q9NXA8). Briefly: Inhibition of human N-terminal His-tagged SIRT5 (37 to 310 residues) expressed in Escherichia coli at 100 uM using flour de lys succinyl as substrate incubated for 3 hrs measured up to 30 mins by fluorescence assay relative to control.
For assay [8], the target named is T2, NAD-dependent protein deacetylase sirtuin-1 (Homo sapiens). Kind of assay: Inhibition of human N-terminal His-tagged SIRT1 expressed in Escherichia coli at 100 uM using p53 (Arg-His-Lys-Lys(Ac)) (379 to 382 residues) as substrate incubated for 3 hrs measured up to 30 mins by fluorescence assay relative to control.
The test system of assay [9] is MCF7. Briefly: Growth inhibition of human MCF7 cells at 30 uM measured after 72 hrs by AlamarBlue assay relative to control. Format: functional. The following applies: MCF7, 72 h, read-out: GI. The method in brief:
as §1

For assay [10], the target named is T1, NAD-dependent protein deacetylase sirtuin-2 (Homo sapiens). Briefly: Inhibition of SIRT2 in human MCF7 cells assessed as accumulation of acetylated-alpha tubulin at 0.1 uM measured after 24 hrs by Western blot analysis relative to alpha-tubulin. The assay is classed as cell-based. The procedure, abridged:
(§2)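 MCF-7 cells (5×10⁵ per dish) were treated 24 h, lysed in SDS buffer and protein was quantified by BCA. Equal protein was run on 5–20% SDS-PAGE and transferred to PVDF. Blots were probed for H3K9Ac, H3, acetyl-α-tubulin and α-tubulin, then given HRP secondaries and ECL detection. Acetyl/total ratios came from blot optical density.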

The target in assay [11] is T2, NAD-dependent protein deacetylase sirtuin-1 (Homo sapiens). Kind of assay: Inhibition of SIRT1 in human MCF7 cells assessed as H3K9Ac expression at 0.1 uM measured after 24 hrs by Western blot analysis relative to H3. Format: cell-based. The procedure, abridged:
as §2
On the technique in general: A western blot detects proteins with antibodies after separation by electrophoresis.

The test system of assay [12] is MCF7. Kind of assay: Growth inhibition of human MCF7 cells measured after 72 hrs by AlamarBlue assay. Format: functional. The following applies: MCF7, 72 h. The method in brief: as §1

Sequence of NAD-dependent protein deacylase sirtuin-5, mitochondrial (Homo sapiens) (Q9NXA8 37-310 limits assumed): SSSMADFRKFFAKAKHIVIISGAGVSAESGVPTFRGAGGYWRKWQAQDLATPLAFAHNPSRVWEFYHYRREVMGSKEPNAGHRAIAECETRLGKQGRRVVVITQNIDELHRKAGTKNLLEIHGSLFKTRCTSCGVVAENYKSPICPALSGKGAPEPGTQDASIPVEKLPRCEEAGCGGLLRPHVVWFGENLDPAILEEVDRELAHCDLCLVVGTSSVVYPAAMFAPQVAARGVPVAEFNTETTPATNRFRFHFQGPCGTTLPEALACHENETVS

On to `O=C(NCCO)c1ccccc1Nc1cccc(OCCc2ccccc2)c1`, for which the inhibition (in general, the relative decrease from the control value, in per cent) in [1] is 76%; in assay [2] it was 12%.

Turning to `C[C@H](NC(=O)c1ccccc1Nc1cccc(OCCc2ccccc2)c1)C(N)=O`, the inhibition in assay [1] was found to be 81%; in assay [2], 15%.

For the molecule `CN(C)CCNC(=O)c1ccccc1Nc1cccc(OCCc2ccccc2)c1`, the inhibition in [3] turned out to be 74%; in assay [1], 59%; in assay [2], 18%.

Regarding `CCCCCCCCCCCCCC(=S)NCCCC[C@H](NC(=O)OCc1ccccc1)C(=O)Nc1ccccc1`, the “growth inhibition (GI)” value in assay [4] is “Active”. In addition, the outcome in assay [5] was Active.

As for `CCCNC(=O)c1ccccc1Nc1cccc(OCCc2ccccc2)c1`, the figures for the inhibition in assay [1] and in assay [2] were 58% and 8%, respectively.

Take `O=C(O)CNC(=O)c1ccccc1Nc1cccc(OCCc2ccccc2)c1`: the inhibition stood at 50% in [1] and 8% in assay [2].

Take `NC(=O)c1ccccc1Nc1cccc(OCCc2ccccc2)c1`: the inhibition in assay [1] amounted to 90%; in assay [6] it was 17%; in assay [7], 8%; in assay [2], 12%; in assay [8], 17%. Moreover, the outcome in assay [5] was Active. The inhibition of growth at 30 µM in assay [9] came out at 30%.

For the molecule `O=C(NCCc1ccccc1)c1ccccc1Nc1cccc(OCCc2ccccc2)c1`, the inhibition came to 46% in assay [1] and 5% in [2].

Consider `O=C(NC1CCN(Cc2ccccc2)CC1)c1ccccc1Nc1cccc(OCCc2ccccc2)c1`, for which the inhibition in assay [1] worked out at 56%; in assay [2], 8%.

Consider `CCCCCNC(=O)c1ccccc1Nc1cccc(OCCc2ccccc2)c1`, for which the inhibition worked out at 50% in [1] and 9% in assay [2].

For the molecule `CC(C)(C)OC(=O)NCCNC(=O)c1ccccc1Nc1cccc(OCCc2ccccc2)c1`, the inhibition worked out at 77% in [1] and 11% in assay [2].

Take `NC(=O)c1ccccc1Nc1cccc(OCCc2ccc3ccccc3c2)c1`: the inhibition in [1] turned out to be 75%; in assay [2], 7%.

Take `O=C(O)c1ccccc1Nc1cccc(OCCc2ccccc2)c1`: the results for the inhibition in assay [1] and in assay [2] were 12% and 2.5%, respectively.

As to `O=C(NC1CCCCC1)c1ccccc1Nc1cccc(OCCc2ccccc2)c1`, the inhibition in assay [1] worked out at 28%; in assay [2], 15%.

Regarding `NC(=O)CNC(=O)c1ccccc1Nc1cccc(OCCc2ccccc2)c1`, the inhibition was found to be 85% in [1] and 10% in assay [2].

As for `O=C(Nc1ccccc1)c1ccccc1Nc1cccc(OCCc2ccccc2)c1`, the inhibition was determined as 44% in [1] and 9% in assay [2].

On to `CCN(CC)C(=O)c1ccccc1Nc1cccc(OCCc2ccccc2)c1`, for which the inhibition stood at 61% in assay [1] and 11% in assay [2].

Regarding `C#CCNC(=O)c1ccccc1Nc1cccc(OCCc2ccccc2)c1`, the figures for the inhibition in assay [1] and in assay [2] were 77% and 12%, respectively.

On to `CONC(=O)c1ccccc1Nc1cccc(OCCc2ccccc2)c1`, for which the inhibition in assay [1] was 63%; in [2], 6%.

On to `CC(C)(C)OC(=O)NCCCNC(=O)c1ccccc1Nc1cccc(OCCc2ccccc2)c1`, for which the figures for the inhibition in [1] and in assay [2] were 57% and 4%, respectively.

On to `CCCCNC(=O)c1ccccc1Nc1cccc(OCCc2ccccc2)c1`, for which the figures for the inhibition in assay [1] and in assay [2] were 57% and 2%, respectively.

Consider `Cc1cc(C)nc(SCC(=O)Oc2cccc(Nc3ccccc3C(N)=O)c2)n1`, for which the inhibition in assay [1] came to 26%; in [2], 7%.

As to `O=C(CCCCCCC(=O)Nc1ccccc1)NO`, the fold change (FC) in assay [10] came out at 1.61; in assay [11] it was 1.3.

With `COC(=O)CNC(=O)c1ccccc1Nc1cccc(OCCc2ccccc2)c1`, the values for the inhibition in [1] and in assay [2] were 72% and 17%, respectively.

Take `CC(C)CCNC(=O)c1ccccc1Nc1cccc(OCCc2ccccc2)c1`: the inhibition came to 70% in assay [3], 45% in [1] and 8% in assay [2].

For the molecule `CC(C)(C)OC(=O)NCCCCCNC(=O)CNC(=O)c1ccccc1Nc1cccc(OCCc2ccccc2)c1`, the inhibition in assay [1] was 83%; in [2], 14%.

Consider `O=C(NOC1CCCCO1)c1ccccc1Nc1cccc(OCCc2ccccc2)c1` (stereo not drawn), for which the inhibition in [1] turned out to be 54%; in assay [2], 8%.

Regarding `O=C(NO)c1ccccc1Nc1cccc(OCCc2ccccc2)c1`, the inhibition in assay [1] is 68%; in [2], 13%.

For the molecule `NC(=O)Cc1ccccc1Nc1cccc(OCCc2ccccc2)c1`, the figures for the inhibition in assay [1] and in assay [2] were 68% and 19%, respectively.

With `C[C@H](NC(=O)[C@H](CCCCNC(=S)CNC(=O)c1ccccc1Nc1cccc(OCCc2ccccc2)c1)NC(=O)OCc1ccccc1)C(N)=O`, in [12], the GI50 (usually the concentration giving 50% growth inhibition) was found to be 8.43 µM. The result in assay [5] was Active.

As for `O=C(c1ccccc1Nc1cccc(OCCc2ccccc2)c1)N1CCOCC1`, the inhibition in [1] turned out to be 71%; in [2] it was 4%.

In the case of `CC(C)(C)OC(=O)NCCCCNC(=O)CNC(=O)c1ccccc1Nc1cccc(OCCc2ccccc2)c1`, the inhibition in assay [1] came to 83%; in assay [2] it was 23%.

In the case of `O=C(NCc1ccccc1)c1ccccc1Nc1cccc(OCCc2ccccc2)c1`, the inhibition in assay [1] is 70%; in assay [2], 12%.
